Results as given in ChEMBL document CHEMBL3414508, “A few atoms make the difference: synthetic, CD, NMR and computational studies on antiviral and antibacterial activities of glycopeptide antibiotic aglycon derivatives” (Eur J Med Chem, 2015).
In brackets after ≈: the same amount, converted by molar mass.

Legend:
[1] = Cytotoxicity against MDCK cells after 72 hrs by microscopic analysis; type: cell-based, Canis lupus familiaris; settings: dog
Method in brief: (§1)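 Uninfected MDCK cultures were run in parallel with serial compound dilutions for 72 h at 35°C. MCC is the concentration producing minimal changes in cell morphology, judged by microscopy. […] Means of 2 to 5 independent tests.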

[2] = Cytotoxicity against MDCK cells after 72 hrs by MTS assay; type: cell-based, Canis lupus familiaris; settings: dog; method in brief: as §1
[3] = Antiviral activity against Influenza A virus (A/Hong Kong/7/1987(H3N2)) infected in MDCK cells assessed as reduction of virus-induced cytopathic effect after 72 hrs by microscopic analysis; type: functional, cell-based
Method in brief: (§2)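 Subconfluent MDCK cultures given serial compound dilutions together with virus at MOI 0.0004 PFU/cell. Incubation 72 h at 35°C. […] Means of 2 to 5 independent tests.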

[4] = Antiviral activity against Influenza A virus (A/Hong Kong/7/1987(H3N2)) infected in MDCK cells assessed as cell viability after 72 hrs by MTS assay; type: functional, cell-based; method in brief: as §2
Influenza B virus [5] = assay: Antiviral activity against Influenza B virus (B/Hong Kong/05/1972) infected in MDCK cells assessed as reduction of virus-induced cytopathic effect after 72 hrs by microscopic analysis; type: functional, cell-based; settings: B/Hong Kong/05/1972, MDCK; method in brief: as §2
Influenza B virus [6] = assay: Antiviral activity against Influenza B virus (B/Hong Kong/05/1972) infected in MDCK cells assessed as cell viability after 72 hrs by MTS assay; type: functional, cell-based; settings: B/Hong Kong/05/1972, MDCK; method in brief: as §2
Bacillus spizizenii = assay: Antibacterial activity against Bacillus subtilis ATCC 6633 by broth microdilution method; type: functional
Staphylococcus aureus [7] = assay: Antibacterial activity against methicillin-sensitive Staphylococcus aureus ATCC 29213 by broth microdilution method; type: functional
Staphylococcus aureus [8] = assay: Antibacterial activity against methicillin-resistant Staphylococcus aureus ATCC 33591 by broth microdilution method; type: functional
[9] = test system: Staphylococcus epidermidis; assay: Antibacterial activity against Staphylococcus epidermidis expressing mecA by broth microdilution method; type: functional
[10] = test system: Staphylococcus epidermidis; assay: Antibacterial activity against biofilm producing Staphylococcus epidermidis ATCC 35984 by broth microdilution method; type: functional
Enterococcus faecalis [11] = assay: Antibacterial activity against Enterococcus faecalis ATCC 29212 by broth microdilution method; type: functional
Enterococcus faecalis [12] = assay: Antibacterial activity against VanA+ Enterococcus faecalis 15376 by broth microdilution method; type: functional
Enterococcus faecalis [13] = assay: Antibacterial activity against VanB+ Enterococcus faecalis ATCC 51299 by broth microdilution method; type: functional
Influenza A virus [14] = assay: Antiviral activity against Influenza A virus (A/Puerto Rico/8/34(H1N1)) infected in MDCK cells assessed as reduction of virus-induced cytopathic effect after 72 hrs by microscopic analysis; type: functional, organism-based; settings: A/Puerto Rico/8/1934(H1N1)
Method in brief: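 Subconfluent MDCK cultures given serial compound dilutions together with virus at MOI 0.0004 PFU/cell. Incubation 72 h at 35°C. Means of 2 to 5 independent tests.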

Influenza A virus [15] = assay: Antiviral activity against Influenza A virus (A/Puerto Rico/8/34(H1N1)) infected in MDCK cells assessed as cell viability after 72 hrs by MTS assay; type: functional, organism-based, A/Puerto Rico/8/1934(H1N1); method in brief: as §2
[16] = Influenza A virus, A/Puerto Rico/8/1934(H1N1), MDCK, 72 h

Compound | MCC at 72 h [1] [µM] | CC50 at 72 h [2] [µM] | EC50 [3] [µM] | EC50 [4] [µM] | EC50 (Influenza B virus [5]) [µM] | EC50 (Influenza B virus [6]) [µM] | MIC (Bacillus spizizenii) [µg/mL] | MIC (Staphylococcus aureus [7]) [µg/mL] | MIC (Staphylococcus aureus [8]) [µg/mL] | MIC [9] [µg/mL] | MIC [10] [µg/mL] | MIC (Enterococcus faecalis [11]) [µg/mL] | MIC (Enterococcus faecalis [12]) [µg/mL] | MIC (Enterococcus faecalis [13]) [µg/mL] | EC50 (Influenza A virus [14]) [µM] | EC50 (Influenza A virus [15]; [16]) [µM] | EC50 (Influenza A virus [15]; mdck) [µM]
COC(=O)[C@H]1NC(=O)[C@H]2NC(=O)[C@H](NC(=O)[C@@H]3NC(=O)[C@H]4NC(=O)[C@H](NC(=O)[C@H](N)c5ccc(O)c(c5)Oc5cc4cc(O)c5C)[C@H](O)c4ccc(cc4)Oc4cc3cc(c4O)Oc3ccc(cc3)[C@H]2O)c2ccc(O)c(c2)-c2c(O)cc(O)cc21 | 81 | 44 | 4.6 | 2.5 | 5.1 | 5.4 | – | – | – | – | – | – | – | – | – | – | –
COC(=O)[C@H]1NC(=O)[C@H]2NC(=O)[C@H](NC(=O)[C@@H]3NC(=O)[C@H]4NC(=O)[C@@H](Cc5ccc(c(Cl)c5)Oc5cc3cc(c5O)Oc3ccc(cc3Cl)[C@H]2O)NC(=O)[C@H](Nc2c(NCc3ccc(-c5ccccc5)cc3)c(=O)c2=O)c2ccc(O)c(c2)Oc2cc(O)cc4c2)c2ccc(O)c(c2)-c2c(O)cc(O)cc21 [listing 1 of 2 here] | – | – | – | – | – | – | 256 (≈ 174 µM) | 128 (≈ 86.8 µM) | 256 (≈ 174 µM) | 32 (≈ 21.7 µM) | 256 (≈ 174 µM) | 64 (≈ 43.4 µM) | 128 (≈ 86.8 µM) | 256 (≈ 174 µM) | – | – | –
COC(=O)[C@H]1NC(=O)[C@H]2NC(=O)[C@H](NC(=O)[C@@H]3NC(=O)[C@H]4NC(=O)[C@H](NC(=O)[C@H](Nc5c(NCc6ccc(-c7ccccc7)cc6)c(=O)c5=O)c5ccc(O)c(c5)Oc5cc4cc(O)c5C)[C@H](O)c4ccc(cc4)Oc4cc3cc(c4O)Oc3ccc(cc3)[C@H]2O)c2ccc(O)c(c2)-c2c(O)cc(O)cc21 [listing 1 of 2 here] | – | – | – | – | – | – | 2 (≈ 1.39 µM) | 1 (≈ 0.697 µM) | 8 (≈ 5.57 µM) | 2 (≈ 1.39 µM) | 2 (≈ 1.39 µM) | 1 (≈ 0.697 µM) | – | 8 (≈ 5.57 µM) | – | – | –
COC(=O)[C@H]1NC(=O)[C@H]2NC(=O)[C@H](NC(=O)[C@@H]3NC(=O)[C@H]4NC(=O)[C@@H](Cc5ccc(c(Cl)c5)Oc5cc3cc(c5O)Oc3ccc(cc3Cl)[C@H]2O[C@@H]2O[C@H](CO)[C@@H](O)[C@H](O)[C@H]2NC(C)=O)NC(=O)[C@H](N)c2ccc(O)c(c2)Oc2cc(O)cc4c2)c2ccc(O)c(c2)-c2c(O)cc(O)cc21 | 100 | > 100 | > 100 | > 100 | > 100 | > 100 | – | – | – | – | – | – | – | – | > 100 | > 100 | –
N[C@H]1C(=O)N[C@@H]2Cc3ccc(c(Cl)c3)Oc3cc4cc(c3O)Oc3ccc(cc3Cl)[C@@H](O)[C@@H]3NC(=O)[C@H](NC(=O)[C@@H]4NC(=O)[C@@H](NC2=O)c2cc(O)cc(c2)Oc2cc1ccc2O)c1ccc(O)c(c1)-c1c(O)cc(O)cc1[C@@H](C(=O)O)NC3=O [TEICOPLANIN AGLYCON] | 100 | > 100 | > 100 | > 100 | > 100 | > 100 | – | – | – | – | – | – | – | – | > 100 | > 100 | –
COC(=O)[C@H]1NC(=O)[C@H]2NC(=O)[C@H](NC(=O)[C@@H]3NC(=O)[C@H]4NC(=O)[C@@H](Cc5ccc(c(Cl)c5)Oc5cc3cc(c5O)Oc3ccc(cc3Cl)[C@H]2O[C@@H]2O[C@H](CO)[C@@H](O)[C@H](O)[C@H]2NC(C)=O)NC(=O)[C@H](Nc2c(OC)c(=O)c2=O)c2ccc(O)c(c2)Oc2cc(O)cc4c2)c2ccc(O)c(c2)-c2c(O)cc(O)cc21 | 100 | > 100 | > 100 | > 100 | > 100 | > 100 | – | – | – | – | – | – | – | – | > 100 | > 100 | –
COC(=O)[C@H]1NC(=O)[C@H]2NC(=O)[C@H](NC(=O)[C@@H]3NC(=O)[C@H]4NC(=O)[C@@H](Cc5ccc(cc5)Oc5cc3cc(c5O)Oc3ccc(cc3)[C@H]2O)NC(=O)[C@H](Nc2c(NCc3ccc(-c5ccccc5)cc3)c(=O)c2=O)c2ccc(O)c(c2)Oc2cc(O)cc4c2)c2ccc(O)c(c2)-c2c(O)cc(O)cc21 | 16 | 20 | 0.52 | 0.7 | > 100 | > 100 | – | – | – | – | – | – | – | – | 0.67 | 0.58 | –
COC(=O)[C@H]1NC(=O)[C@H]2NC(=O)[C@H](NC(=O)[C@@H]3NC(=O)[C@H]4NC(=O)[C@@H](Cc5ccc(c(Cl)c5)Oc5cc3cc(c5O)Oc3ccc(cc3Cl)[C@H]2O[C@@H]2O[C@H](CO)[C@@H](O)[C@H](O)[C@H]2NC(C)=O)NC(=O)[C@H](Nc2c(NCc3ccc(-c5ccccc5)cc3)c(=O)c2=O)c2ccc(O)c(c2)Oc2cc(O)cc4c2)c2ccc(O)c(c2)-c2c(O)cc(O)cc21 | 20 | 58 | > 100 | > 100 | > 100 | > 100 | – | – | – | – | – | – | – | – | > 100 | > 100 | –
CC(=O)N[C@H]1[C@H](O[C@@H]2c3ccc(c(Cl)c3)Oc3cc4cc(c3O)Oc3ccc(cc3Cl)C[C@H]3NC(=O)[C@H](N)c5ccc(O)c(c5)Oc5cc(O)cc(c5)[C@H](NC3=O)C(=O)N[C@H]4C(=O)N[C@H]3C(=O)N[C@@H]2C(=O)N[C@H](C(=O)O)c2cc(O)cc(O)c2-c2cc3ccc2O)O[C@H](CO)[C@@H](O)[C@@H]1O | ≥ 100 | > 100 | 17 | 34 | > 100 | > 100 | – | – | – | – | – | – | – | – | – | 43 | –
O=C1N[C@H]2C(=O)N[C@H]3C(=O)N[C@H](C(=O)N[C@H](C(=O)O)c4cc(O)cc(O)c4-c4cc3ccc4O)[C@H](O)c3ccc(c(Cl)c3)Oc3cc2cc(c3O)Oc2ccc(cc2Cl)C[C@H]2NC(=O)[C@H](Nc3c(NCc4ccc(-c5ccccc5)cc4)c(=O)c3=O)c3ccc(O)c(c3)Oc3cc(O)cc(c3)[C@@H]1NC2=O | 20 | 11 | > 100 | > 100 | > 100 | > 100 | – | – | – | – | – | – | – | – | > 100 | > 100 | –
COC(=O)[C@H]1NC(=O)[C@H]2NC(=O)[C@H](NC(=O)[C@@H]3NC(=O)[C@H]4NC(=O)[C@@H](Cc5ccc(c(Cl)c5)Oc5cc3cc(c5O)Oc3ccc(cc3Cl)[C@H]2O)NC(=O)[C@H](Nc2c(NCc3ccc(-c5ccccc5)cc3)c(=O)c2=O)c2ccc(O)c(c2)Oc2cc(O)cc4c2)c2ccc(O)c(c2)-c2c(O)cc(O)cc21 [listing 2 of 2 here] | 4 | 7.6 | > 100 | > 100 | > 100 | > 100 | – | – | – | – | – | – | – | – | > 100 | > 100 | –
COc1c(N[C@H]2C(=O)N[C@@H]3Cc4ccc(c(Cl)c4)Oc4cc5cc(c4O)Oc4ccc(cc4Cl)[C@@H](O)[C@@H]4NC(=O)[C@H](NC(=O)[C@@H]5NC(=O)[C@@H](NC3=O)c3cc(O)cc(c3)Oc3cc2ccc3O)c2ccc(O)c(c2)-c2c(O)cc(O)cc2[C@@H](C(=O)O)NC4=O)c(=O)c1=O | 100 | 49 | > 100 | > 100 | > 100 | > 100 | – | – | – | – | – | – | – | – | > 100 | > 100 | –
COC(=O)[C@H]1NC(=O)[C@H]2NC(=O)[C@H](NC(=O)[C@@H]3NC(=O)[C@H]4NC(=O)[C@H](NC(=O)[C@H](Nc5c(NCc6ccc(-c7ccccc7)cc6)c(=O)c5=O)c5ccc(O)c(c5)Oc5cc4cc(O)c5C)[C@H](O)c4ccc(cc4)Oc4cc3cc(c4O)Oc3ccc(cc3)[C@H]2O)c2ccc(O)c(c2)-c2c(O)cc(O)cc21 [listing 2 of 2 here] | 20 | 39 | 0.15 | ≤ 0.42 | 0.84 | 1 | – | – | – | – | – | – | – | – | 0.15 | 0.21 | –
NC(=O)c1ncn([C@@H]2O[C@H](CO)[C@@H](O)[C@H]2O)n1 [RIBAVIRIN] | > 100 | > 100 | 12 | 12 | 7 | 3.4 | – | – | – | – | – | – | – | – | – | – | 8.9
CC(=O)N[C@H]1[C@H](O[C@@H]2c3ccc(c(Cl)c3)Oc3cc4cc(c3O)Oc3ccc(cc3Cl)C[C@H]3NC(=O)[C@H](Nc5c(NCc6ccc(-c7ccccc7)cc6)c(=O)c5=O)c5ccc(O)c(c5)Oc5cc(O)cc(c5)[C@H](NC3=O)C(=O)N[C@H]4C(=O)N[C@H]3C(=O)N[C@@H]2C(=O)N[C@H](C(=O)O)c2cc(O)cc(O)c2-c2cc3ccc2O)O[C@H](CO)[C@@H](O)[C@@H]1O | 0.8 | 6.5 | > 100 | > 100 | > 100 | > 100 | – | – | – | – | – | – | – | – | > 100 | > 100 | –
NC12CC3CC(CC(C3)C1)C2 [AMANTADINE] | > 500 | > 500 | 2 | 1.8 | > 500 | > 500 | – | – | – | – | – | – | – | – | – | 453 | –
CC(N)C12CC3CC(CC(C3)C1)C2 (stereo not given) [RIMANTADINE] | > 500 | > 500 | 4 | 1.1 | > 500 | > 500 | – | – | – | – | – | – | – | – | 4 | 15 | –
